From PubChem BioAssay
HTR2A ag: mouse Htr2a agonists via beta-arrestin recruitment, primary screen, cell-based, luminescence | CHO-K1 mHTR2A beta-arrestin complementation; percent of 30 µM serotonin response | activation, % at 7.6 µM | 0.66% of 360,000 active;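 active = activation above a run cutoff, the mean activation of all tested compounds plus 3 SD, cut at about 14% in these data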;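 note: 0% = plate median of compound wells and 100% = 30 µM serotonin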
VIM-2 inhibitor: VIM-2 metallo-beta-lactamase inhibitors, primary screen, biochemical, epi-absorbance readout, Pseudomonas aeruginosa enzyme; purified VIM-2, nitrocefin hydrolysis, epi-absorbance fluorescence; inhibition, % at 5.6 µM; 0.89% of 290,000 active; AID 1527, 2009;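 active = inhibition above the mean of all tested compounds plus 3 SD, cutoff set per screening run, cut at about 7.5% in these data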;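 note: red hydrolysis product quenches plate fluorescence so inhibitors raise well fluorescence; 0% = enzyme with DMSO and 100% = DMSO without enzyme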
IMP-1 inhibitor: IMP-1 metallo-beta-lactamase inhibitors, primary screen, biochemical, epi-absorbance readout, Pseudomonas aeruginosa enzyme. metallo-beta-lactamase IMP-1 (Pseudomonas aeruginosa). purified IMP-1, nitrocefin hydrolysis, epi-absorbance fluorescence. inhibition, % at 5.6 µM. 0.45% of 290,000 active. AID 1556, 2009;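 active = inhibition above the mean plus 3 SD of all compounds in the same screening run, cut at about 4.5% in these data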;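 note: 0% = IMP-1 with DMSO and 100% = DMSO wells lacking enzyme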
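System: Purified IMP-1 | Read-out basis: Percent enzyme inhibition | Controls: IMP-1 with DMSO as 0%, enzyme-free DMSO as 100% | Replicates: One well per compound | Doses: 5.6 µM nominal single concentration | Detection: Epi-absorbance fluorescence, 480 nm excitation, 530 nm emission | Incubation: 25 °C, 15 min preincubation, 25 min reaction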
dFosB act-1: activators of delta FosB homodimer, primary screen, biochemical, fluorescence polarization, TAMRA-CDK5 oligo, single point. purified delta FosB; percent of positive-control signal above neutral wells. activation, % at 25 µM. 0.99% of 340,000 active. AID 493131, 2011;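 active = mean activation above about 17%, with every replicate also reaching it, limit read from the data, passing the limit was not always enough; inconclusive = only one of the two conditions met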
Target sequence (P13346 whole entry, looked up): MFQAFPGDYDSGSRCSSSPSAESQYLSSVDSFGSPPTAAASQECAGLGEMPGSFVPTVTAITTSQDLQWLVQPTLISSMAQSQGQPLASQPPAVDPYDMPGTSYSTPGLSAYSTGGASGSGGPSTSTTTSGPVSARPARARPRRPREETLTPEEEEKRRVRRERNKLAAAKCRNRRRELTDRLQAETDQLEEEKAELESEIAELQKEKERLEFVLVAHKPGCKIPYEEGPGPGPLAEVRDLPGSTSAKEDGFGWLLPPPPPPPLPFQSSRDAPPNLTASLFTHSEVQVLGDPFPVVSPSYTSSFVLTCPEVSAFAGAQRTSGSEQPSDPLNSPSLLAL
dFosB act-2: activators of mouse delta FosB DNA binding, confirmation, biochemical, fluorescence polarization, TAMRA-CDK5 oligo, cherry-picked samples | shares compounds with dFosB act-1 | purified delta FosB; normalised: neutral wells 0, positive control 100 | activation, % at 24.9 µM | 2,400 tested, under 10 active;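 active = highest replicate activation at or above 34% and every replicate reaching that threshold; inconclusive = meets only one of the two criteria; inactive = meets neither criterion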;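 note: higher polarization means more probe DNA bound by delta FosB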
Active calls of the source: *; ? = inconclusive; . = no result given. Hits are enriched below; roughly 2.5% of the tested compounds scored in any of these assays.

SMILES	HTR2A ag	VIM-2 inhibitor	IMP-1 inhibitor	dFosB act-1	dFosB act-2
COc1ccc(C)cc1NC(=O)CCNC(=O)Cn1ccc2ccccc2c1=O	-4	0	-2	22*	3
COc1ccc(CNc2ncc(-c3cccc([N+](=O)[O-])c3)n2C)c(OC)c1OC	-4	-1	-4	-1	.
O=c1cc(NCc2ccc3c(c2)OCO3)[nH]c(=O)n1-c1ccc(Cl)cc1	-7	1	0	20*	2
Cc1ccc(Cl)cc1NC(=O)c1ccccc1OCC(=O)Nc1ccc(Cl)cc1	6	-1	0	33*	3
COCCSc1ccccc1C(=O)N1CCN(Cc2ccccc2)CC1	-3	-2	-2	-4	.
Cc1nc(NC(=O)/C=C/c2ccccc2)sc1C(=O)Nc1ccc(Cl)cc1	4	0	-2	31*	0
COc1ccc(-c2nnc(SCC(=O)c3cc(C)n(Cc4cccs4)c3C)o2)cc1	2	0	-2	43*	3
Nc1[nH]c(C(=O)c2ccccc2)c(-c2ccccc2Cl)c1C(=O)c1ccccc1	-4	.	.	.	.
CCCCCCCC(=O)Nc1ccc(C(=O)N/N=C/c2cccc([N+](=O)[O-])c2)cc1	5	-1	-3	20*	8
CCC(=O)N1CCC1(C)C(=O)Nc1cccc(OC)c1OC (stereo not drawn)	5	.	.	.	.
O=C(/C=C/c1cc2c(cc1Br)OCO2)NCc1ccc(F)cc1	-4	1	-2	25*	1
Cc1ccc2nc(-c3ccc(NC(=O)COC(=O)c4ccc([N+](=O)[O-])o4)cc3)sc2c1	3	-1	-3	-9	.
COc1ccc(NC(=O)CN2CCC(C)CC2)c([N+](=O)[O-])c1	5	-1	-3	1	.
CC(=O)Nc1ccc(Nc2nc(C)c([N+](=O)[O-])c(Nc3ccccc3)n2)cc1	0	-3	-1	3	.
C=CCn1c(C2CCCCC2)n[nH]c1=S	8	2	-3	12	.
Cc1c(NC(=O)COC(=O)CSc2ccc(C(N)=O)cc2[N+](=O)[O-])c(=O)n(-c2ccccc2)n1C	9	1	-2	-9	.
N#Cc1ccccc1NC(=O)C(=O)NCCCN1CCCC1=O	0	.	.	2	.
Cc1csc2c(N3CCN(C(=O)c4ccc(C(C)(C)C)cc4)CC3)ncnc12	2	-3	-1	-15	.
Cc1cccc(N2CCN(C(=O)c3ccc4c(c3)CCN4S(C)(=O)=O)CC2)c1C	-5	0	1	-16	.
Cc1cccc(NC(=O)NNC(=O)COc2ccc([N+](=O)[O-])cc2)c1C	-5	-2	-4	31*	3
Nc1nonc1-n1nnc(C(=O)N/N=C/c2ccc(Br)cc2)c1-c1ccc2c(c1)OCO2	5	-1	-2	21*	4
COc1ccccc1Cc1c(-c2ccc(F)cc2)nc2cc(C)c(Br)c(C)n12	-2	.	.	.	.
CC(=O)Nc1ccc(Nc2cc(C)nc3c(-c4ccc(Cl)cc4)cnn23)cc1	2	-1	-5	18*	-7
Cc1cc(NC(=O)CSc2nnc(NCc3ccccc3)s2)no1	0	0	-1	22*	0
O=C1COc2ccc(C(=O)CSc3nc4ccccc4c(=O)n3-c3ccc(Cl)c(Cl)c3)cc2N1	3	-1	-3	56*	1
SMILES	HTR2A ag	VIM-2 inhibitor	IMP-1 inhibitor	dFosB act-1	dFosB act-2
COc1ccc(/C=C2\SC(=O)N(CC(=O)NC3C=CS(=O)(=O)C3)C2=O)cc1 (stereo not drawn)	-1	-1	-1	41*	4
COc1ccc(C(=O)NN(C)c2nc(-c3ccccc3)nnc2C(F)(F)F)cc1	4	-3	-3	68*	0
O=C(C1CCCN(S(=O)(=O)c2ccc(Br)cc2)C1)N1CCOCC1 (stereo not drawn)	-4	0	-1	-7	.
NC(=O)COC(=O)/C=C/c1ccc(S(=O)(=O)N2CCCCCC2)cc1	-1	-2	-2	2	.
CCCCN1C(=O)C(CC(=O)NCCN2CCOCC2)CC(C(=O)N2CCCCCC2)=C1C (stereo not drawn)	0	.	.	.	.
Cc1cc(NC(=O)CSc2nc3ccccc3c(=O)n2Cc2ccc(F)cc2)no1	1	-2	-3	42*	5
COc1ccc2cc(CN(CC3COCCO3)S(=O)(=O)c3ccc(Cl)cc3)c(=O)[nH]c2c1 (stereo not drawn)	0	-2	-1	39*	-1
COc1ccc(/C=N/NC(=O)C2c3ccccc3-c3ccccc32)cc1	-1	-5	-3	22*	0
O=C(Nc1nc2c(s1)CN(Cc1ccccc1)CC2)C1CCCC1	-3	0	-2	24*	1
O=S(=O)(Nc1ccc2c(c1)nc1n2CCN(Cc2ccccc2)C1)c1ccc(Cl)cc1	0	-1	-3	23*	-9
Oc1c(Br)cc(Br)cc1C=Nc1ccc2[nH]ncc2c1	3	-1	4	-11	.
CCc1ccc(NC(=O)Cn2nnc(C(=O)NCc3cccs3)c2N)cc1	5	-4	-3	9	.
CC1CCCN(S(=O)(=O)c2ccc(NC(=O)[C@@H]3CCCN3C(=O)c3cccs3)cc2)C1 (stereo partly drawn)	0	.	.	-6	.
COc1ccc(C(=O)Nc2ccc(S(=O)(=O)N3CCN(C)CC3)cc2)cc1	-3	.	.	-8	.
C[C@@H]1CCCCO[C@@H](CN(C)S(=O)(=O)c2ccccc2)[C@@H](C)CN([C@H](C)CO)C(=O)c2cc(N(C)C)ccc2O1	-3	.	.	.	.
CCN1/C(=C\C=C2\C(=O)N(c3ccccc3)C(=S)N2C)Sc2ccccc21	-1	-3	-3	28*	5
CC1CCC(C(=O)NC(C(=O)NCCc2ccc(S(N)(=O)=O)cc2)C(C)C)CC1 (stereo not drawn)	-9	-3	-2	21*	5
CC(C)C(=O)NCC(c1ccc2c(c1)OCO2)N1CCOCC1 (stereo not drawn)	7	3	-2	2	.
C=CCn1cnc2c(nnn2Cc2ccc(F)cc2)c1=O	-2	0	-1	-7	.
COc1ccc([N+](=O)[O-])cc1NC(=O)c1ccc(Br)s1	-4	-1	-3	59*	4
Cc1ccc(Cn2c(=N)n(CC(=O)c3ccccc3)c3ccccc32)cc1	-6	-2	-3	30*	8
Cc1ccc(S(=O)(=O)N(C)c2ccc(OC(=O)CN3C(=O)NC4(CCCC4)C3=O)cc2)cc1C	-2	.	.	25*	3
